Assays:
P388 [1] = test: Antitumor activity against mouse P388 cells allografted in mouse assessed as increase in survival time at 6.25 mg/kg administered as qd for 1 to 9 days relative to control; assay type: functional
In short: (§1)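 Transplanted P388 leukemia or B16 melanoma in mice, dosed on a schedule of nine daily doses (qd 1-9). Efficacy was the increase in survival time of treated versus control animals (% T/C), from single tests.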

B16 [2] = test: Antitumor activity against mouse B16 cells allografted in mouse assessed as increase in survival time at 6.25 mg/kg administered as qd for 1 to 9 days relative to control; assay type: functional; in short: as §1
P388 [3] = test: Antitumor activity against mouse P388 cells allografted in mouse assessed as increase in survival time at 1 mg/kg, ip administered as qd for 1 to 9 days relative to control; assay type: functional; conditions: route intraperitoneal
P388 [4] = test: Antitumor activity against mouse P388 cells allografted in mouse assessed as increase in survival time at 4 mg/kg, ip administered as qd for 1 to 9 days relative to control; assay type: functional; conditions: route intraperitoneal
L1210 [5] = test: Inhibition of RNA synthesis in mouse L1210 cells; assay type: functional; conditions: read-out: ED50 (the source's name)
Calf thymus DNA = test: Binding affinity to calf thymus DNA assessed as change in melting temperature; assay type: nucleic-acid assay; conditions: Bos taurus
In short: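 Thermal denaturation of isolated helical DNA in 0.010 M phosphate buffer, pH 7.0, with 10⁻⁵ M EDTA and 5% Me₂SO to solubilize compounds; read-out is the increase in melting temperature (ΔTm, °C).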

P388 [6] = test: Antitumor activity against mouse P388 cells allografted in mouse assessed as increase in survival time at 12 mg/kg, ip administered as single dose on day 5, 9 and 13 relative to control; assay type: functional; conditions: route intraperitoneal
In short: (§2)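 Mice received ip P388 leukemia cells on day 0. Disease was left to progress and ip dosing was delayed to days 5, 9 and 13. Survival time of treated relative to control mice was expressed as % T/C, with ≥125 defined as active. Values are means of repeated tests (27 for reference agents, duplicate for others).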

B16 [7] = test: Antitumor activity against mouse B16 cells allografted in mouse assessed as increase in survival time at 2 mg/kg, ip administered as qd for 1 to 9 days relative to control; assay type: functional; conditions: route intraperitoneal
In short: (§3)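 B16 melanoma in mice. Treatment was given as nine daily doses, as a single dose on day 1, or as a single dose delayed to day 5. Activity was taken as the increase in survival time of treated versus control animals (% T/C).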

P388 [8] = test: Antitumor activity against mouse P388 cells allografted in mouse assessed as increase in survival time at 2 mg/kg, ip administered as qd for 1 to 9 days relative to control; assay type: functional; conditions: route intraperitoneal
P388 [9] = test: Antitumor activity against mouse P388 cells allografted in mouse assessed as increase in survival time at 3 mg/kg, ip administered as single dose on day 5, 9 and 13 relative to control; assay type: functional; conditions: route intraperitoneal; in short: as §2
B16 [10] = test: Antitumor activity against mouse B16 cells allografted in mouse assessed as increase in survival time at 12.5 mg/kg, ip administered as single dose on day 5 relative to control; assay type: functional; conditions: route intraperitoneal; in short: as §3
Rattus norvegicus = species: Rattus norvegicus; test: Cardiotoxicity in rat assessed as minimum cumulative drug dose causing electrocardiographic changes; assay type: toxicity, organism-based; conditions: in vivo
In short: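 Zbinden cardiotoxicity test in rats; endpoint is the minimum cumulative dose producing significant electrocardiographic changes, expressed in mg/kg.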

Salmonella typhimurium [11] = test: Genotoxicity in Salmonella typhimurium TA98 at 32 ug/plate by Ames test; assay type: toxicity, organism-based; conditions: salmonella enterica subsp. enterica serovar typhimurium
In short: (§4)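 Ames reversion in S. typhimurium TA98, run with and without microsomal activation; doses up to a maximum of 32 μg/plate; four determinations; mutagenicity given as revertants/nmol.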

Salmonella typhimurium [12] = test: Genotoxicity in Salmonella typhimurium TA100 by Ames test; assay type: toxicity, organism-based; conditions: salmonella enterica subsp. enterica serovar typhimurium
L1210 [13] = test: Inhibition of DNA synthesis in mouse L1210 cells; assay type: functional; conditions: read-out: ED50 (the source's name)
P388 [14] = test: Antitumor activity against mouse P388 cells allografted in mouse assessed as increase in survival time at 6 mg/kg, ip administered as single dose on day 5, 9 and 13 relative to control; assay type: functional; conditions: route intraperitoneal; in short: as §2
P388 [15] = test: Antitumor activity against mouse P388 cells allografted in mouse assessed as increase in survival time at 24 mg/kg, ip administered as single dose on day 5, 9 and 13 relative to control; assay type: functional; conditions: route intraperitoneal; in short: as §2
Salmonella typhimurium [16] = test: Genotoxicity in Salmonella typhimurium TA98 assessed as number of revertants by Ames test; assay type: toxicity, organism-based; conditions: salmonella enterica subsp. enterica serovar typhimurium; in short: as §4
P388 [17] = test: Antitumor activity against mouse P388 cells allografted in mouse assessed as increase in survival time at 1.5 mg/kg, ip administered as single dose on day 5, 9 and 13 relative to control; assay type: functional; conditions: route intraperitoneal; in short: as §2
P388 [18] = test: Antitumor activity against mouse P388 cells allografted in mouse assessed as increase in survival time at 0.5 mg/kg, ip administered as qd for 1 to 9 days relative to control; assay type: functional; conditions: route intraperitoneal
Salmonella typhimurium [19] = test: Genotoxicity in Salmonella typhimurium TA98 assessed as number of revertants by Ames test in presence of microsomal activation; assay type: toxicity, organism-based; conditions: salmonella enterica subsp. enterica serovar typhimurium; in short: as §4
Salmonella typhimurium [20] = test: Genotoxicity in Salmonella typhimurium TA98 assessed as number of revertants by Ames test in absence of microsomal activation; assay type: toxicity, organism-based; conditions: salmonella enterica subsp. enterica serovar typhimurium; in short: as §4
B16 [21] = test: Antitumor activity against mouse B16 cells allografted in mouse assessed as increase in survival time at 6.25 mg/kg, ip administered as single dose on day 1 relative to control; assay type: functional; conditions: route intraperitoneal; in short: as §3
P388 [22] = test: Antitumor activity against mouse P388 cells allografted in mouse assessed as increase in survival time at 0.39 mg/kg, ip administered as qd for 1 to 9 days relative to control; assay type: functional; conditions: route intraperitoneal
Salmonella typhimurium [23] = test: Genotoxicity in Salmonella typhimurium TA98 at >8 ug/plate by Ames test; assay type: toxicity, organism-based; conditions: salmonella enterica subsp. enterica serovar typhimurium
P388 [24] = test: Antitumor activity against mouse P388 cells allografted in mouse assessed as increase in survival time at 0.78 mg/kg, ip administered as qd for 1 to 9 days relative to control; assay type: functional; conditions: route intraperitoneal
Salmonella typhimurium [25] = test: Genotoxicity in Salmonella typhimurium TA100 assessed as number of revertants by Ames test; assay type: toxicity, organism-based; conditions: salmonella enterica subsp. enterica serovar typhimurium
P388 [26] = test: Antitumor activity against mouse P388 cells allografted in mouse assessed as increase in survival time at 4 mg/kg, ip administered as single dose for every 4 days up to 13 days relative to control; assay type: functional; conditions: route intraperitoneal; in short: as §2
P388 [27] = test: Antitumor activity against mouse P388 cells allografted in mouse assessed as increase in survival time at 8 mg/kg, ip administered as single dose on day 5, 9 and 13 relative to control; assay type: functional; conditions: route intraperitoneal; in short: as §2
P388 [28] = test: Antitumor activity against mouse P388 cells allografted in mouse assessed as increase in survival time at 0.2 mg/kg, ip administered as qd for 1 to 9 days relative to control; assay type: functional; conditions: route intraperitoneal
Salmonella typhimurium [29] = test: Genotoxicity in Salmonella typhimurium 908 assessed as number of revertants by Ames test; assay type: toxicity, organism-based; conditions: salmonella enterica subsp. enterica serovar typhimurium
P388 [30] = test: Antitumor activity against mouse P388 cells allografted in mouse assessed as increase in survival time at 16 mg/kg, ip administered as single dose on day 5, 9 and 13 relative to control; assay type: functional; conditions: route intraperitoneal; in short: as §2
P388 [31] = test: Antitumor activity against mouse P388 cells allografted in mouse assessed as increase in survival time at 1.56 mg/kg, ip administered as qd for 1 to 9 days relative to control; assay type: functional; conditions: route intraperitoneal
P388 [32] = test: Antitumor activity against mouse P388 cells allografted in mouse assessed as increase in survival time at 2 mg/kg, ip administered as single dose on day 5, 9 and 13 relative to control; assay type: functional; conditions: route intraperitoneal; in short: as §2
Salmonella typhimurium [33] = test: Genotoxicity in Salmonella typhimurium 8907 assessed as number of revertants by Ames test in presence of S9 fraction; assay type: toxicity, organism-based; conditions: salmonella enterica subsp. enterica serovar typhimurium

SMILES	EC50 (L1210 [5])	ΔTm (Calf thymus DNA)	MTC (Rattus norvegicus)	EC50 (L1210 [13])	Activity (Salmonella typhimurium [16])	T/C (P388 [22])	T/C (P388 [24])	T/C (P388 [26])	T/C (P388 [27])	T/C (P388 [28])	T/C (P388 [30])	T/C (P388 [31])	T/C (P388 [32])	other results
COc1cccc2c1C(=O)c1c(O)c3c(c(O)c1C2=O)C[C@@](O)(C(N)=O)C[C@@H]3O[C@H]1C[C@H](N)[C@H](O)[C@H](C)O1.Cl														T/C (P388 [1]): 151%; T/C (B16 [2]): 161%
COc1cccc2c1C(=N)c1c(O)c3c(c(O)c1C2=O)C[C@@](O)(C(C)=O)C[C@@H]3O[C@H]1C[C@H](N)[C@H](O)[C@H](C)O1.Cl	1300 nM	6.25 °C	64 mg/kg	1600 nM	1 revertants/nmol									T/C (P388 [3]): 164%; T/C (P388 [4]): 153%; T/C (P388 [6]): 116%; T/C (B16 [7]): 222%; T/C (P388 [8]): 170%; T/C (P388 [9]): 130%; T/C (B16 [10]): 122%; Activity (Salmonella typhimurium [11]): Non-toxic; Activity (Salmonella typhimurium [12]): Non-toxic; T/C (P388 [14]): 124%; T/C (P388 [15]): 126%; T/C (P388 [17]): 126%; T/C (P388 [18]): 145%; Activity (Salmonella typhimurium [19]): 0 nmol; Activity (Salmonella typhimurium [20]): 0 nmol; T/C (B16 [21]): 173%
COc1cccc2c1C(=O)c1c(O)c3c(c(O)c1C2=O)C[C@@](O)(C(C)=O)C[C@@H]3O[C@H]1C[C@H](N)[C@H](O)[C@H](C)O1.Cl [DAUNORUBICIN HYDROCHLORIDE]	300 nM		14 mg/kg	1000 nM	100 revertants/nmol	153%	160%	128%	132%	144%	126%	148%	126%	Activity (Salmonella typhimurium [23]): Toxic; Activity (Salmonella typhimurium [25]): 0.5 revertants/nmol; Activity (Salmonella typhimurium [29]): 356 revertants/nmol
COc1cccc2c1C(=O)c1c(O)c3c(c(O)c1C2=O)C[C@@](O)(C(=O)CO)C[C@@H]3O[C@H]1C[C@H](N)[C@H](O)[C@H](C)O1 [DOXORUBICIN]	700 nM	13.4 °C	11 mg/kg	1500 nM		174%	197%	146%	159%	160%	120%	176%	130%	Activity (Salmonella typhimurium [33]): 108 revertants/nmol
